# Measured values taken from paper PMC9942841 (Proceedings of the National Academy of Sciences of the …, 2023).
# Peptide text beside a SMILES is read from it.
# How the values were obtained:
# [1] = tested on: mixed P. aeruginosa–S. aureus biofilms; test: Clearance of established biofilm; format: cell-based, Pseudomonas aeruginosa + Staphylococcus aureus; conditions: concentrations <32 μM in PBS, 24 h, 37°C; crystal violet, 595 nm
# Method in brief: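 Preformed mixed P. aeruginosa–S. aureus biofilms were treated with the test compound, with gentamicin as comparator. Residual biomass was stained with crystal violet, and the solubilised dye was read spectrophotometrically at 595 nm. Results are expressed as biofilm percentage. The assay was run in both 96-well round-bottom plates and round-bottom tubes.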
# nude mice = test: In vivo safety assay; set-up: species or system mouse; conditions: 10 mg/kg or 20 mg/kg subcutaneously, 24 h after injection
# Method in brief: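 Twelve 6-week-old female athymic NU/NU nude mice were randomised into 3 groups of 4. Groups received 10 or 20 mg/kg test compound injected subcutaneously into the back skin. Serum was assayed for ALT, AST, urea, CREA and UA. Heart, liver, spleen, lung and kidney were examined histologically by H&E. Error bars are SD from 3 biological replicates.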
SMILES,Effect on preestablished mixed biofilm [1],"Histological examination of heart, liver, spleen, kidneys, lungs (H&E) (nude mice)","Serum levels of ALT, AST, UA, urea and CREA (nude mice)"
"CNC(C)C1CCC(N)C(OC2C(N)CC(N)C(OC3OCC(C)(O)C(NC)C3O)C2O)O1 (stereo not drawn) [Gentamicin, gentamicin]",little impact,–,–
NCCCC[C@H](NC(=O)[C@H](CCCCN)NC(=O)[C@H](Cc1c[nH]c2ccccc12)NC(=O)[C@H](CCCCN)NC(=O)[C@H](CCCCN)NC(=O)[C@H](Cc1c[nH]c2ccccc12)NC(=O)[C@@H](N)Cc1c[nH]c2ccccc12)C(=O)N[C@@H](Cc1c[nH]c2ccccc12)C(=O)N[C@@H](Cc1c[nH]c2ccccc12)C(N)=O [Peptide K6] (H-WWKKWKKWW-NH2),–,no abnormalities,within normal range
